≈ marks a conversion by molar mass, not a printed value. Calls of active or inactive are those of the source. No cut-off for these calls is given here.
Assays:
Saccharomyces cerevisiae [1] = test: Antimicrobial activity against Saccharomyces cerevisiae assessed as growth inhibition at 50 ug/ml in liquid medium by liquid MIC assay; assay type: functional, organism-based; settings: dose 50.0 µg/ml
Outline: (§1)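 Single-concentration liquid-medium growth screen of non-spore-forming microbes, run at 50 and 12.5 μg/mL. Growth is read by absorbance.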

Escherichia coli = test: Antibacterial activity against Escherichia coli ATCC 25922 assessed as growth inhibition incubated for 48 hrs in liquid medium by microbroth dilution assay; settings: ATCC 25922, 48 h
H9c2 = test: Cytotoxicity against rat H9c2 cells assessed as cell viability at 100 uM incubated for 24 hrs by CCk8 dye assay; assay type: toxicity, cell-based; settings: h9c2, 24 h
Outline: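 Rat myoblast H9c2 cells are exposed to 100 μM compound for 24 h. Viability is normalized to PBS no-treatment control. Values are mean ± SEM, n = 3.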

Erythrocyte = test: Hemolytic activity in sheep erythrocytes assessed as cell lysis at 50 to 100 uM measured after 1 hr; assay type: toxicity, cell-based, Ovis aries; settings: dose 50-100 µM
Outline: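 Erythrocytes are exposed to compound at 50 and 100 μM for 1 h. Lysis is normalized to a Triton X-100 positive control. Values are mean ± SEM, n = 3.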

Candida albicans [2] = test: Antifungal activity against Candida albicans assessed as growth inhibition at 50 ug/ml in liquid medium by liquid MIC assay; assay type: functional, organism-based; settings: dose 50.0 µg/ml; outline: as §1
Staphylococcus aureus [3] = test: Antibacterial activity against methicillin-resistant Staphylococcus aureus assessed as growth inhibition at 50 ug/ml in liquid medium by liquid MIC assay; assay type: functional, organism-based; settings: dose 50.0 µg/ml
Outline: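 Single-point growth-inhibition screen in liquid medium against nonspore-forming organisms. Compound tested at 50 and 12.5 μg/mL, growth read by absorbance, and reported at the 50 μg/mL level.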

Staphylococcus aureus [4] = test: Antibacterial activity against methicillin-resistant Staphylococcus aureus assessed as growth inhibition incubated for 48 hrs in solid agar medium by solid MIC assay; assay type: functional
Saccharomyces cerevisiae [5] = test: Antimicrobial activity against Saccharomyces cerevisiae assessed as growth inhibition incubated for 48 hrs in solid agar medium by solid MIC assay; assay type: functional
Aspergillus flavus = test: Antifungal activity against Aspergillus flavus assessed as growth inhibition incubated for 48 hrs in solid agar medium by solid MIC assay; assay type: functional
Outline: (§2)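 Dose-dependent solid-agar MIC assay for spore-forming fungi (liquid media unusable because mycelia clump and block absorbance). Compound tested at […] in agar. Fungal growth scored visually as white mycelia on the plates. MIC is taken from biological replicates.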

Penicillium chrysogenum = test: Antifungal activity against Penicillium chrysogenum assessed as growth inhibition incubated for 48 hrs in solid agar medium by solid MIC assay; assay type: functional; outline: as §2
Candida albicans [6] = test: Antifungal activity against Candida albicans assessed as growth inhibition incubated for 48 hrs in solid agar medium by solid MIC assay; assay type: functional
[7] = tested on: Trichophyton mentagrophytes; test: Antifungal activity against Trichophyton mentagrophytes assessed as growth inhibition incubated for 48 hrs in solid agar medium by solid MIC assay; assay type: functional; outline: as §2
Bacillus cereus = test: Antibacterial activity against Bacillus cereus assessed as growth inhibition incubated for 48 hrs in solid agar medium by solid MIC assay; assay type: functional
Pseudomonas aeruginosa = test: Antibacterial activity against Pseudomonas aeruginosa deltaMexAB-OprM assessed as growth inhibition incubated for 48 hrs in solid agar medium by solid MIC assay; assay type: functional

Row | Compound | Activity (Saccharomyces cerevisiae [1]) | Activity (H9c2) | Activity (Erythrocyte) | Activity (Candida albicans [2]) | other results
1 | COc1cccc(C2=CCOB2O)c1 | Active | – | – | – | –
2 | OB1OCC=C1c1cccs1 | Active | – | – | – | MIC (Escherichia coli): 42 µg/mL (≈ 253 µM)
3 | OB1OCC=C1c1ccc2occc2c1 | Active | Non-Toxic | Non-Toxic | Active | –
4 | OB1OCC=C1c1cccc(I)c1 | Active | Non-Toxic | Non-Toxic | Active | Activity (Staphylococcus aureus [3]): inactive
5 | OB1OCC=C1C1=CCCCC1 | Active | – | – | – | –
6 | OB1OCC=C1c1ccc(Cl)cc1 | Active | Non-Toxic | Non-Toxic | Active | –
7 | OB1OCC=C1c1cccc(Cl)c1 | Active | Non-Toxic | Non-Toxic | – | –
8 | OB1OCC=C1c1ccc(Br)cc1 | Active | Non-Toxic | Non-Toxic | Active | –
9 | CC(C)(C)c1ccc(C2=CCOB2O)cc1 | – | Non-Toxic | Non-Toxic | – | –
10 | OB1OCC=C1c1ccccc1F | Active | Non-Toxic | Non-Toxic | – | –
11 | OB1OCC=C1c1ccccc1Cl | Active | – | – | – | –
12 | OB1OCC=C1c1ccc2ccccc2c1 | – | Non-Toxic | Non-Toxic | – | –
13 | CCCc1ccc(C2=CCOB2O)cc1 | Active | Non-Toxic | Non-Toxic | – | –
14 | Cc1cc(F)cc(C2=CCOB2O)c1 | Active | Non-Toxic | Non-Toxic | – | MIC (Escherichia coli): > 50 µg/mL
15 | OB1OCC=C1c1cccc(Br)c1 | Active | Non-Toxic | Non-Toxic | Active | –
16 | OB1OCc2cc(F)ccc21 [TAVABOROLE] | – | Non-Toxic | Non-Toxic | – | MIC (Staphylococcus aureus [4]): > 50 µg/mL
17 | Cc1cccc(C2=CCOB2O)c1 | Active | Non-Toxic | Non-Toxic | – | –
18 | OB1OCC=C1c1ccc(F)cc1 | – | Non-Toxic | Non-Toxic | Active | MIC (Escherichia coli): 42 µg/mL (≈ 236 µM)
19 | Cc1ccc(C2=CCOB2O)cc1 | Active | Non-Toxic | Non-Toxic | – | MIC (Escherichia coli): 42 µg/mL (≈ 241 µM)
20 | NYSTATIN | – | – | – | – | MIC (Saccharomyces cerevisiae [5]): 1.56 µg/mL; MIC (Aspergillus flavus): 2.6 µg/mL; MIC (Penicillium chrysogenum): 1.56 µg/mL; MIC (Staphylococcus aureus [4]): > 50 µg/mL; MIC (Candida albicans [6]): 0.78 µg/mL; MIC [7]: 3.13 µg/mL; MIC (Bacillus cereus): > 50 µg/mL; MIC (Pseudomonas aeruginosa): > 50 µg/mL
21 | OB1OCC=C1c1ccc(OC(F)(F)F)cc1 | Active | Non-Toxic | Non-Toxic | Active | –
22 | OB1OCC=C1c1ccccc1 | Active | – | – | – | –
23 | OB1OCC=C1c1cccc(F)c1 | Active | Non-Toxic | Non-Toxic | – | –

— ChEMBL document CHEMBL5344463, “Design, Synthesis, and Antifungal Activity of 3-Substituted-2(5H)-Oxaboroles” (ACS Med Chem Lett, 2024)
